“And” between values parts separate entries of the source, which are not always exact repeats. Identical values can stand only once.
Tested on: U2OS
Assay: Multiplex assay against U2OS
Type: toxicity, cell-based
Conditions: human, 1 µM, compound concentration 1 uM
Summary of the method: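 Cells stained live at seeding with Hoechst33342, BioTracker Green Microtubule Cytoskeleton Dye, MitoTracker Red and Annexin V Alexa Fluor 680 were imaged on a CQ1 microscope at 37°C and 5% CO2 after compound addition. Their classification by CellPathfinder machine-learning gating ran from Hoechst high-intensity objects versus normal cells, to healthy, pyknosed or fragmented nuclei among normal cells, to mitotic or apoptotic among pyknosed cells. Tubulin, mitochondrial-mass and membrane-permeability phenotypes are per cents of healthy-nucleus cells.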

Q: For `C[C@H]1Oc2cc(cnc2N)-c2c(nn(C)c2C#N)CN(C)C(=O)c2ccc(F)cc21` [LORLATINIB], which “Population Apoptotic (%)” value (12 h, replicate 1) is on record?
A: 53% and 37%

Q: And the “Population Healthy Nuclei (%)” value (12 h, replicate 1)?
A: 88% and 89%

Q: What about the “Population Hoechst High Intensity Objects (%)” value (12 h, replicate 1) of the same molecule?
A: 2% and 3%

Q: And the “Population Membrane Permeable-Phenotype (%)” value (12 h, replicate 1)?
A: 14%

Q: And the “Population Mitochondria Different-Phenotype (%)” value (12 h, replicate 1)?
A: 20% and 32%

Q: And the “Population Mitotic Cells (%)” value (12 h, replicate 1)?
A: 46% and 62%

Q: What about the “Population Normal (%)” value (12 h, replicate 1) of the same molecule?
A: 97% and 96%

Q: And the “Population Pyknosed Nuclei (%)” value (12 h, replicate 1)?
A: 6% and 4%

Q: What about the “Population Tubulin-Different-Phenotype (%)” value (12 h, replicate 1) of the same molecule?
A: 15% and 22%

Q: What about the “Total Cell Count” value (12 h, replicate 1) of the same molecule?
A: 195 and 218

Q: And the “Population Apoptotic (%)” value (12 h, replicate 2)?
A: 25% and 0%

Q: And the “Population Healthy Nuclei (%)” value (12 h, replicate 2)?
A: 84% and 77%

Q: What about the “Population Hoechst High Intensity Objects (%)” value (12 h, replicate 2) of the same molecule?
A: 11% and 9%

Q: What about the “Population Membrane Permeable-Phenotype (%)” value (12 h, replicate 2) of the same molecule?
A: 15% and 8%

Q: And the “Population Mitochondria Different-Phenotype (%)” value (12 h, replicate 2)?
A: 35% and 38%

Q: What about the “Population Mitotic Cells (%)” value (12 h, replicate 2) of the same molecule?
A: 75% and 100%

Q: What about the “Population Normal (%)” value (12 h, replicate 2) of the same molecule?
A: 88% and 90%

Q: And the “Population Pyknosed Nuclei (%)” value (12 h, replicate 2)?
A: 10% and 2%

Q: And the “Population Tubulin-Different-Phenotype (%)” value (12 h, replicate 2)?
A: 26% and 35%

Q: And the “Total Cell Count” value (12 h, replicate 2)?
A: 129 and 122

Q: And the “Population Apoptotic (%)” value (24 h, replicate 1)?
A: 57% and 38%

Q: And the “Population Fragmented Nuclei (%)” value (24 h, replicate 1)?
A: 6% and 5%

Q: And the “Population Healthy Nuclei (%)” value (24 h, replicate 1)?
A: 86% and 87%

Q: And the “Population Hoechst High Intensity Objects (%)” value (24 h, replicate 1)?
A: 2%

Q: What about the “Population Membrane Permeable-Phenotype (%)” value (24 h, replicate 1) of the same molecule?
A: 11% and 7%

Q: And the “Population Mitochondria Different-Phenotype (%)” value (24 h, replicate 1)?
A: 22% and 25%

Q: And the “Population Mitotic Cells (%)” value (24 h, replicate 1)?
A: 42% and 61%

Q: What about the “Population Normal (%)” value (24 h, replicate 1) of the same molecule?
A: 97%

Q: And the “Population Pyknosed Nuclei (%)” value (24 h, replicate 1)?
A: 6% and 7%

Q: What about the “Population Tubulin-Different-Phenotype (%)” value (24 h, replicate 1) of the same molecule?
A: 16% and 28%

Q: And the “Total Cell Count” value (24 h, replicate 1)?
A: 254 and 277

Q: What about the “Population Apoptotic (%)” value (24 h, replicate 2) of the same molecule?
A: 55% and 21%

Q: What about the “Population Fragmented Nuclei (%)” value (24 h, replicate 2) of the same molecule?
A: 9% and 18%

Q: What about the “Population Healthy Nuclei (%)” value (24 h, replicate 2) of the same molecule?
A: 81% and 70%

Q: What about the “Population Hoechst High Intensity Objects (%)” value (24 h, replicate 2) of the same molecule?
A: 9% and 6%

Q: What about the “Population Membrane Permeable-Phenotype (%)” value (24 h, replicate 2) of the same molecule?
A: 14% and 8%

Q: And the “Population Mitochondria Different-Phenotype (%)” value (24 h, replicate 2)?
A: 33% and 41%

Q: What about the “Population Mitotic Cells (%)” value (24 h, replicate 2) of the same molecule?
A: 44% and 78%

Q: And the “Population Normal (%)” value (24 h, replicate 2)?
A: 90% and 93%

Q: What about the “Population Pyknosed Nuclei (%)” value (24 h, replicate 2) of the same molecule?
A: 8% and 10%

Q: What about the “Population Tubulin-Different-Phenotype (%)” value (24 h, replicate 2) of the same molecule?
A: 31%

Q: And the “Total Cell Count” value (24 h, replicate 2)?
A: 140 and 145

— ChEMBL document CHEMBL4689842, “EUbOPEN Chemogenomics Library wave 1” (2021)
